# Laboratory results as given in ChEMBL document CHEMBL5625188, “Exploring diverse reactive warheads for the design of SARS-CoV-2 main protease inhibitors” (Eur J Med Chem, 2023).
# Columns and labels:
# [1] = Cytotoxicity against African green monkey Vero cells incubated for 5 days by neutral red uptake assay; assay type: toxicity, cell-based; conditions: chlorocebus sabaeus, time 5 day; for CC50: vero, 120 h; for CC50 at 120 h: Vero cells
# In short: (§1)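 Vero E6 cells were kept in DMEM with 5% heat-inactivated FBS at 37 °C, 5% CO2, and seeded at 80,000 cells/mL. Neutral red uptake used 40 μg/mL dye for 2–4 h, read at 540 nm. CC50 came from a variable-slope dose-response fit.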
# [2] = target: T1, Replicase polyprotein 1ab (Severe acute respiratory syndrome coronavirus 2, UniProt P0DTD1); test: Inhibition of MPro of SARS CoV-2 BetaCoV/Wuhan/WIV04/2019 preincubated for 30 mins followed by substrate addition measured for 1 hr by FRET assay
# [3] = Cytotoxicity against human Calu-3 cells infected with SARS CoV-2 USA-WA1/2020 clinical isolate assessed as reduction in cell viability incubated for 48 hrs by imaging analysis; assay type: toxicity, cell-based
# [4] = Cytotoxicity against African green monkey Vero cells; assay type: toxicity, cell-based; conditions: chlorocebus sabaeus; in short: as §1
# [5] = target: T1, Replicase polyprotein 1ab; test: Inhibition of SARS-CoV-2 MPro
# In short: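 FRET substrate was added to 10 μM final. Fluorescence (ex 360, em 460 nm) was followed 1 h at 30 °C. Initial velocities came from linear regression of the first 15 min, giving % inhibition and IC50.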
# [6] = target: T1, Replicase polyprotein 1ab; test: Inhibition of MPro of SARS CoV-2 BetaCoV/Wuhan/WIV04/2019 incubated for 2 hrs in presence of substrate by FRET assay
# SARS-CoV-2 = test: Antiviral activity against SARS CoV-2 USA-WA1/2020 clinical isolate infected in human Calu-3 cells assessed as reduction in viral infection incubated for 48 hrs by imaging analysis; assay type: functional, organism-based; conditions: Severe acute respiratory syndrome coronavirus 2, USA-WA1/2020, Calu-3, 48 h
SMILES,IC50 [2] [µM],further results
C=CS(=O)(=O)N(c1ccc(-c2ccccc2)cc1)[C@@H](C(=O)N[C@@H](C)c1ccccc1)c1cccnc1,0.31,CC50 [1]: 18.4 µM
COc1ccc(/C=C(\C#N)C(=O)N(c2ccc(-c3ccccc3)cc2)[C@@H](C(=O)N[C@@H](C)c2ccccc2)c2cccnc2)cc1,,CC50 [1]: > 100 µM; CC50 at 48 h [3]: > 100 µM
C#CC(=O)N(c1ccc(-c2ccccc2)cc1)[C@@H](C(=O)N[C@@H](C)c1ccccc1)c1cccnc1,,CC50 at 120 h [1]: 2.06 µM
C#CCN(c1ccc(-c2ccccc2)cc1)C(C(=O)N[C@@H](C)c1ccccc1)c1cccnc1 (stereo partly drawn),> 20,
CCC#CC(=O)N(c1ccc(-c2ccccc2)cc1)C(C(=O)N[C@@H](C)c1ccccc1)c1cccnc1 (stereo partly drawn),1.65,CC50 at 120 h [1]: 38.6 µM
C=C(NC(C)=O)C(=O)N(c1ccc(-c2ccccc2)cc1)C(C(=O)N[C@@H](C)c1ccccc1)c1cccnc1 (stereo partly drawn),> 20,
C[C@H](NC(=O)C(c1cccnc1)N(C(=O)C1(C#N)CCN(C(=O)OC(C)(C)C)CC1)c1ccc(-c2ccccc2)cc1)c1ccccc1 (stereo partly drawn),> 20,
C[C@H](NC(=O)C(c1cccnc1)N(C(=O)/C=C/Br)c1ccc(-c2ccccc2)cc1)c1ccccc1 (stereo partly drawn),> 20,
C=C(C(=O)N(c1ccc(-c2ccccc2)cc1)C(C(=O)N[C@@H](C)c1ccccc1)c1cccnc1)c1ccccc1 (stereo partly drawn),> 20,
C[C@H](NC(=O)[C@H](c1cccnc1)N(C(=O)C#CCCl)c1ccc(-c2ccccc2)cc1)c1ccccc1,,CC50 [1]: 2.2 µM
C[C@H](NC(=O)[C@H](c1cccnc1)N(C(=O)C#CCC#N)c1ccc(-c2ccccc2)cc1)c1ccccc1,> 20,
C[C@H](NC(=O)C(c1cccnc1)N(C(=O)/C(C#N)=C/C1CC1)c1ccc(-c2ccccc2)cc1)c1ccccc1 (stereo partly drawn),> 20,
C[C@H](NC(=O)C(c1cccnc1)N(C(=O)C(C#N)=C1CCCCC1)c1ccc(-c2ccccc2)cc1)c1ccccc1 (stereo partly drawn),> 20,
C/C=C(\C)C(=O)N(c1ccc(-c2ccccc2)cc1)C(C(=O)N[C@@H](C)c1ccccc1)c1cccnc1 (stereo partly drawn),> 20,
C#CCC(=O)N(c1ccc(-c2ccccc2)cc1)C(C(=O)N[C@@H](C)c1ccccc1)c1cccnc1 (stereo partly drawn),4.63,
COC(=O)/C=C/C(=O)N(c1ccc(-c2ccccc2)cc1)C(C(=O)N[C@@H](C)c1ccccc1)c1cccnc1 (stereo partly drawn),3.97,CC50 at 120 h [1]: 8.9 µM
C=C(Br)C(=O)N(c1ccc(-c2ccccc2)cc1)C(C(=O)N[C@@H](C)c1ccccc1)c1cccnc1 (stereo partly drawn),4.26,CC50 at 120 h [1]: < 3.9 µM
C=C(C)C(=O)N(c1ccc(-c2ccccc2)cc1)C(C(=O)N[C@@H](C)c1ccccc1)c1cccnc1 (stereo partly drawn),> 20,
C=C(Cl)C(=O)N(c1ccc(-c2ccccc2)cc1)C(C(=O)N[C@@H](C)c1ccccc1)c1cccnc1 (stereo partly drawn),,CC50 [4]: < 10 µM
C[C@H](NC(=O)C(c1cccnc1)N(C(=O)C#CC(C)(C)O)c1ccc(-c2ccccc2)cc1)c1ccccc1 (stereo partly drawn),1.28,CC50 at 120 h [1]: 19.1 µM
C[C@H](NC(=O)C(c1cccnc1)N(C(=O)C1=CC(=O)CC1)c1ccc(-c2ccccc2)cc1)c1ccccc1 (stereo partly drawn),> 20,
C[C@H](NC(=O)C(c1cccnc1)N(C(=O)C#CC1CC1)c1ccc(-c2ccccc2)cc1)c1ccccc1 (stereo partly drawn),0.85,CC50 [1]: 102 µM
CC(C)C#CC(=O)N(c1ccc(-c2ccccc2)cc1)C(C(=O)N[C@@H](C)c1ccccc1)c1cccnc1 (stereo partly drawn),4.19,
CCC(=O)C(=O)N(c1ccc(-c2ccccc2)cc1)C(C(=O)N[C@@H](C)c1ccccc1)c1cccnc1 (stereo partly drawn),3.81,

SMILES,IC50 [2] [µM],further results
CC(C)=CC(=O)N(c1ccc(-c2ccccc2)cc1)C(C(=O)N[C@@H](C)c1ccccc1)c1cccnc1 (stereo partly drawn),> 20,
C=CC(=O)N(c1ccc(-c2ccccc2)cc1)C(C(=O)N[C@@H](C)c1ccccc1)c1cccnc1 (stereo partly drawn),,IC50 [5]: > 20 µM
C[C@H](NC(=O)[C@@H](c1cccnc1)N(C(=O)C#CCC#N)c1ccc(-c2ccccc2)cc1)c1ccccc1,0.5,CC50 at 120 h [1]: > 100 µM; Ki [6]: 0.345 µM; CC50 at 48 h [3]: > 100 µM; EC50 (SARS-CoV-2): 2.92 µM
CC#CC(=O)N(c1ccc(-c2ccccc2)cc1)C(C(=O)N[C@@H](C)c1ccccc1)c1cccnc1 (stereo partly drawn),,CC50 at 120 h [1]: 18 µM
C[C@H](NC(=O)C(c1cccnc1)N(C(=O)/C=C/c1ccco1)c1ccc(-c2ccccc2)cc1)c1ccccc1 (stereo partly drawn),15.4,
C[C@H](NC(=O)C(c1cccnc1)N(C(=O)/C=C\I)c1ccc(-c2ccccc2)cc1)c1ccccc1 (stereo partly drawn),> 20,
C#CC(=O)N(c1ccc(-c2ccccc2)cc1)[C@H](C(=O)N[C@@H](C)c1ccccc1)c1cccnc1,,CC50 at 120 h [1]: 2.8 µM
C=CS(=O)(=O)N(c1ccc(-c2ccccc2)cc1)[C@H](C(=O)N[C@@H](C)c1ccccc1)c1cccnc1,6.49,
CC(=O)/C=C/C(=O)N(c1ccc(-c2ccccc2)cc1)C(C(=O)N[C@@H](C)c1ccccc1)c1cccnc1 (stereo partly drawn),17,
C=C(F)C(=O)N(c1ccc(-c2ccccc2)cc1)C(C(=O)N[C@@H](C)c1ccccc1)c1cccnc1 (stereo partly drawn),> 20,
C[C@H](NC(=O)C(c1cccnc1)N(C(=O)C#CC(C)(C)F)c1ccc(-c2ccccc2)cc1)c1ccccc1 (stereo partly drawn),> 20,
C[C@H](NC(=O)C(c1cccnc1)N(C(=O)/C=C/C(=O)O)c1ccc(-c2ccccc2)cc1)c1ccccc1 (stereo partly drawn),12.4,CC50 at 120 h [1]: > 250 µM
C[C@H](NC(=O)C(c1cccnc1)N(C(=O)C1(C#N)CC1)c1ccc(-c2ccccc2)cc1)c1ccccc1 (stereo partly drawn),> 20,
C[C@H](NC(=O)C(c1cccnc1)N(C(=O)C(=O)N1CCN(C)CC1)c1ccc(-c2ccccc2)cc1)c1ccccc1 (stereo partly drawn),> 20,
C=C(C(=O)N(c1ccc(-c2ccccc2)cc1)C(C(=O)N[C@@H](C)c1ccccc1)c1cccnc1)C(F)(F)F (stereo partly drawn),4.36,CC50 at 120 h [1]: < 3.9 µM
C[C@H](NC(=O)C(c1cccnc1)N(C(=O)C1=CCCCC1)c1ccc(-c2ccccc2)cc1)c1ccccc1 (stereo partly drawn),> 20,
C[C@H](NC(=O)[C@@H](c1cccnc1)N(C(=O)C#CCCl)c1ccc(-c2ccccc2)cc1)c1ccccc1,,CC50 [1]: 2 µM
C#CCCC(=O)N(c1ccc(-c2ccccc2)cc1)C(C(=O)N[C@@H](C)c1ccccc1)c1cccnc1 (stereo partly drawn),> 20,
C[C@H](NC(=O)C(c1cccnc1)N(C(=O)C(F)(F)S(=O)(=O)F)c1ccc(-c2ccccc2)cc1)c1ccccc1 (stereo partly drawn),> 20,
CC(C)/C=C(\C#N)C(=O)N(c1ccc(-c2ccccc2)cc1)C(C(=O)N[C@@H](C)c1ccccc1)c1cccnc1 (stereo partly drawn),> 20,
C[C@H](NC(=O)C(c1cccnc1)N(C(=O)C1(C#N)CCOCC1)c1ccc(-c2ccccc2)cc1)c1ccccc1 (stereo partly drawn),> 20,
CO/C=C/C(=O)N(c1ccc(-c2ccccc2)cc1)C(C(=O)N[C@@H](C)c1ccccc1)c1cccnc1 (stereo partly drawn),> 20,
C[C@H](NC(=O)C(c1cccnc1)N(C(=O)/C=C/Cl)c1ccc(-c2ccccc2)cc1)c1ccccc1 (stereo partly drawn),> 20,
CCC(CC)COC(=O)[C@H](C)N[P@](=O)(OC[C@H]1O[C@@](C#N)(c2ccc3c(N)ncnn23)[C@H](O)[C@@H]1O)Oc1ccccc1 [REMDESIVIR],,CC50 at 120 h [1]: > 10 µM; CC50 at 48 h [3]: > 10 µM; EC50 (SARS-CoV-2): 0.17 µM
